# RGS4 inh: RGS4 inhibitors, primary screen, cell-based, HEK293 M3R inducible RGS4, calcium flux | Regulator of G-protein signaling 4 (Homo sapiens), P49798 | AID 463165, 2010 | 310,000 tested, 0.45% active | Fluo-4 calcium flux; active compounds read high; triggered by carbachol at its EC20 | B-score at 10 µM;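 active = B-score, a plate-corrected calcium signal, over three deviations above library mean, with baseline fluorescence within five deviations of library mean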;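 also: RGS4 expression induced by doxycycline in cells with stable M3 receptor; B-score is computed from the integrated fluorescence ratio over baseline after carbachol; higher B-score means a larger calcium signal and so more RGS4 inhibition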
# Target sequence (P49798 whole entry, looked up): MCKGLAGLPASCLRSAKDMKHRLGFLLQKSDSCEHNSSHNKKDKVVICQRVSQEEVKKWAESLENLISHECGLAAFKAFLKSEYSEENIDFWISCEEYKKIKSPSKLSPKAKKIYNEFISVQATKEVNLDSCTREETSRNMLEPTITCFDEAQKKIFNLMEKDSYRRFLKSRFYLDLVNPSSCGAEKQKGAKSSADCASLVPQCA
# MrgX1 PAM: positive allosteric modulators of MrgX1, primary screen, HEK293 cells, Fluo-4 calcium flux. Mas-related G-protein coupled receptor member X1 (Homo sapiens), Q96LB2. FDSS; active compounds read high. B-score at 10 µM. 310,000 tested, 0.63% active;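 active = plate-corrected calcium response at least 3 library SD above typical, normal starting fluorescence, not activating the receptor alone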;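 also: compound read alongside a low EC10 to EC30 dose of BAM8-22 agonist; peak minus trough fluorescence over baseline measured at the second addition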
# MrgX1 ag: agonists of human MrgX1 receptor, primary screen, HEK293 cells, Fluo-4 calcium flux; Mas-related G-protein coupled receptor member X1 (Homo sapiens), Q96LB2; Fluo-4 calcium fluorescence, agonist mode; active compounds read high; B-score at 10 µM; 310,000 tested, 0.44% active; AID 588627, 2011;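 active = calcium response B-score plate-corrected fluorescence ratio at least 3 library SD, with starting fluorescence B-score inside 5 SD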
#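 Material: HEK293 cells stably expressing human MrgX1 receptor | Quantity: 15,000 cells per well | Times: Cells plated overnight, dye loaded 0.5 h 37 °C, 0.5 h room temperature | Measured by: Kinetic Fluo-4 NW fluorescence of intracellular calcium | Control set: Positive and negative controls per plate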
# RGS4 pot: RGS4 potentiators or activators, primary screen, cell-based, HEK293 M3R inducible RGS4, calcium flux; carbachol calcium flux Fluo4; active compounds read low; 310,000 tested, 0.92% active; AID 463111, 2010; B-score at 10 µM;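 active = B-score of the integrated calcium signal more than 4 SD below the library mean, with starting fluorescence not abnormally high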;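 also: negative B-score means reduced calcium response which marks RGS4 activation or potentiation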
#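 test system = HEK293 cells with stable M3R and inducible RGS4 | schedule = recording 10 s baseline at 1 Hz, 100 s post-agonist | technique = Fluo4-AM (2 µM) calcium-flux fluorescence, kinetic read | measure = Agonist-evoked peak-minus-minimum fluorescence over baseline, integrated ratio, B score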
# MrgX1 antag: antagonists of human MrgX1 receptor, primary screen, HEK293 cells, Fluo-4 calcium flux; Mas-related G-protein coupled receptor member X1 (Homo sapiens), Q96LB2; BAM8-22 antagonism; active compounds read low; B-score at 10 µM; 310,000 tested, 1.3% active;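 active = calcium-response B-score plate-corrected more than 3 library SD below zero, starting fluorescence within 5 deviations, no agonist response on first addition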;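 also: peak minus trough fluorescence over baseline after final BAM8-22 challenge near maximal dose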
# RGS4 activ val: reduced carbachol calcium response, RGS4-induced M3R cells, confirmation, RGS4 activator project, cell-based, HEK293 M3R/RGS4 inducible, calcium flux, duplicate | shares compounds with RGS4 pot | carbachol calcium flux Fluo4 | inhibition, % at 10 µM | 1,100 tested, 89% active | AID 602282, 2012;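 active = inhibition above 3 SD of the buffer control wells, cut at about 41% in these data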;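 also: signal is the integrated peak-minus-minimum Fluo4 fluorescence over baseline ratio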
# M3R Ca counter: RGS4 activator counter-screen hit in non-induced cells; inhibition, % at 10 µM; AID 602283; 1,100 tested, 82% active; shares compounds with RGS4 pot; HEK293 M3R non-induced RGS4, Fluo4 calcium flux; after carbachol challenge at its EC90;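 active = inhibition exceeding 3 SD of buffer-only control wells, cut at about 26% in these data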;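 also: percent drop in integrated peak-minus-baseline over baseline Fluo4 ratio after carbachol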
# Active calls of the source: *; i = inactive; . = no result shown. Most compounds without a hit are left out; they make up all but 3.5% or so of the library.
SMILES,RGS4 inh,MrgX1 PAM,MrgX1 ag,RGS4 pot,MrgX1 antag,RGS4 activ val,M3R Ca counter
COC(=O)c1c(NC(=O)c2ccco2)sc(C(=O)Nc2ccc(F)cc2)c1C,i,i,i,i,i,.,.
COc1ccc(N2C(=O)CSC2c2cccc(OC)c2OC)cc1 (stereo not drawn),i,i,i,-11*,i,86*,46*
CCC(C)C(=O)Nc1ccc(OC)cc1[N+](=O)[O-] (stereo not drawn),i,i,i,i,i,.,.
Oc1[nH]c2ccc(Br)cc2c1N=Nc1ccc(C(F)(F)F)cn1,i,i,i,i,i,.,.
CCOC(=O)c1[nH]c2ccc(Br)cc2c1NC(=O)CCN1CCCC(C)(C)C1,i,i,i,-14*,i,94*,74*
Cc1ccc(C)c(NC(=O)C(NCC(C)(C)N2CCOCC2)c2ccccc2)c1 (stereo not drawn),i,i,i,-10*,i,92*,95*
COc1ccc(NC(=O)c2ccc(Cl)c(S(=O)(=O)NCC3CCCO3)c2)c(OC)c1 (stereo not drawn),i,i,i,i,i,.,.
OC(C#CCN1CCCC1)(c1ccccc1)c1ccccc1,i,i,i,-7.6*,i,94*,91*
O=C(CC(Nc1ccc(F)cc1)C(=O)O)c1ccccc1 (stereo not drawn),i,i,i,i,i,.,.
O=C(NCCc1ccccc1)C(c1cccs1)N(C(=O)CCl)c1ccc(Cl)cc1 (stereo not drawn),i,i,i,-8.1*,i,50*,0
CCC(CC)C(=O)Nc1cccc(C(=O)N2CCOCC2)c1,i,i,i,-10*,i,0,0
CCC(=O)C1CCCN(C(=O)c2ccc3nc(-c4cccc(OC)c4)oc3c2)C1 (stereo not drawn),i,i,i,i,i,.,.
NNC(=O)c1ccc(CSc2cccc3cccnc23)cc1,i,i,i,i,-4.6*,.,.
Cc1c(C(=O)OCC(=O)N2C(C)CCCC2C)oc2ccccc12 (stereo not drawn),i,i,i,i,i,.,.
CCCCCNC(=O)Cc1ccc(S(=O)(=O)N2CCOCC2)s1,i,i,i,i,i,.,.
C=C1CSc2nc3ccccc3c(=O)n21,i,i,i,i,i,.,.
COc1ccc(S(=O)(=O)N(C)C)cc1NC(=O)[C@H](Cc1ccccc1)N1C(=O)c2ccccc2C1=O,i,i,i,-9.4*,i,93*,58*
CCOC(=O)C1(CCOc2ccccc2)CCN(Cc2cccn2-c2ncccn2)CC1,i,i,i,-8.1*,i,54*,84*
OC(C#CCN1CCCCC1)(c1ccccc1)c1ccccc1,i,i,i,i,i,.,.
COc1ccc(-c2noc(CN3CCCCC3c3nccn3C)n2)cc1 (stereo not drawn),i,i,i,-7.6*,i,66*,84*
CN(c1ccccc1C(=O)Nc1ccccc1-c1ccccc1)S(C)(=O)=O,i,i,i,i,i,.,.
CCCCCCCOC(=O)c1ccc(OC(=O)c2cccnc2)cc1,i,i,i,-8.4*,i,90*,59*
COc1ccc2c(CC(=O)N[C@@H](Cc3ccccc3)C(=O)O)cc(=O)oc2c1,i,i,i,i,i,.,.
O=C(CSc1n[nH]c(Cc2ccccc2)n1)Nc1ccccc1Br,i,i,i,i,i,.,.
CCCN1C(=O)/C(=C/c2ccc(N3CCCC3)c(C)c2)NC1=S,i,i,47*,i,i,.,.
CCC(C)[C@H](NC(=O)NC1CCCc2ccccc21)C(=O)OC (stereo partly drawn),i,i,i,-8.3*,i,0,0

# Compound activity from PubChem BioAssay.
